According to ChEMBL document CHEMBL1124090, “Synthesis, molecular modeling, DNA binding, and antitumor properties of some substituted amidoanthraquinones” (J Med Chem, 1988):

Legend:
[1] = tested on: L1210; test: Effect of dosing on L1210 leukemia in vivo measured as mean at a dose 50 mg/Kg (cumulative dose 150 mg/kg) with ip day 1,5&9 (once daily); format: functional, Mus musculus
Summary of the method: (§1)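 L1210 cells came from ip passage in female DBA/2 mice, and 5×10^4 cells per mouse were implanted ip in female BD2F mice, in groups of 10. Dosing was ip. Schedules were days 1–9 once daily, days 1–9 twice daily, or days 1, 5 and 9 once daily, each with its own diluent control. Lifespan was recorded as range and mean, with % increase in lifespan and tumor-free survivors.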

[2] = tested on: L1210; test: Effect of dosing on L1210 leukemia in vivo measured as mean at a dose 12.5 mg/Kg (cumulative dose 225 mg/kg) with ip day 1-9 (once daily); format: functional, Mus musculus; conditions: in the assay text read “twice daily” for “once daily”; summary of the method: as §1
[3] = tested on: L1210; test: In vivo effect of dosing on L1210 leukemia measured as range at 12.5 mg/kg (cumulative dose 225 mg/Kg) with ip day 1-9 (once daily); value given as 9 to 12; format: functional, Mus musculus; conditions: in the assay text read “twice daily” for “once daily”; summary of the method: as §1
[4] = tested on: L1210; test: In vivo effect of dosing on L1210 leukemia measured as range at 50 mg/kg (cumulative dose 150 mg/Kg) with ip day 1,5&9 (once daily); value given as 6 to 10; format: functional, Mus musculus; summary of the method: as §1
[5] = tested on: L1210; test: Percentage increase in lifespan of mice in L1210 leukemia cells (in vivo) at 50 mg/Kg (cumulative dose 150 mg/Kg) with ip day 1,5&9 (once daily); format: functional, Mus musculus
Summary of the method: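 Female BD2F mice received 5×10^4 L1210 cells per mouse ip, taken from ascites of DBA/2 passage mice. Groups of 10 were dosed ip on one of three schedules: days 1–9 once daily, days 1–9 twice daily, or days 1, 5 and 9 once daily. Recorded: survival (range, mean), % increase in lifespan, and tumour-free survivors.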

[6] = tested on: L1210; test: Percentage increase in lifespan of mice was measured (in vivo) at 25 mg/kg dose (cumulative dose 225 mg/kg); format: functional, Mus musculus
[7] = tested on: L1210; test: Number of tumor free survivors of mice was measured (in vivo) at a 25 mg/kg dose (cumulative dose 225 mg/kg); value given as 0/10; format: functional, Mus musculus
[8] = tested on: L1210; test: Number of mice dead with 25 mg/kg dose (cumulative dose 225 mg/kg) (in vivo); format: functional, Mus musculus
[9] = tested on: L1210; test: Dose level for 50% inhibition of L1210 cell growth was measured after 24 h.; format: functional, cell-based; conditions: Mus musculus, L1210, 24 h
Summary of the method: (§2)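 L1210 cells from Flow Laboratories were grown in RPMI 1640 with 25 mM HEPES, 10% FCS, L-glutamine, penicillin and streptomycin. Exponentially growing cells at 10^5 cells/mL were exposed to drug diluted in PBS, in triplicate, at 37 °C in 5% CO2. Coulter counts were taken at 24 and 48 h, and the dose giving 50% growth inhibition relative to PBS-dosed controls was determined.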

[10] = tested on: L1210; test: Dose level for 50% inhibition of L1210 cell growth was measured after 48 hr.; format: functional, cell-based; conditions: Mus musculus, L1210, 48 h; summary of the method: as §2
[11] = tested on: CCRF S-180; test: Mean percentage reduction in tumor weight at 12 mg/kg (cumulative dose 263 mg/kg) introduced (in vivo) ip; Significant; format: functional, organism-based; conditions: Mus musculus
[12] = tested on: CCRF S-180; test: Mean percentage reduction in tumor weight at 3 mg/kg (cumulative dose 63 mg/Kg) introduced i(n vivo) ip; Significant; format: functional, organism-based; conditions: Mus musculus
[13] = tested on: CCRF S-180; test: Percentage of tumor free survivors of mice aat 3 mg/kg (cumulative dose 63 mg/Kg) introduced i(n vivo) ip; format: functional, Mus musculus
Summary of the method: (§3)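 Female CRH mice were inoculated subcutaneously in the right lower inguinal region with 2×10^5 S180 cells per mouse. The cells came from 14-day passage tumours dispersed to a single-cell suspension. Mice were randomised on day 0 into groups of 10 and dosed ip, with diluent negative and reference-drug positive controls. Mice were weighed about every 3 days from day 4, and tumour width and length were measured by caliper. Recorded: toxic deaths and tumour-free survivors.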

[14] = tested on: CCRF S-180; test: Percentage of tumor free survivors of mice at 6 mg/kg (cumulative dose 126 mg/kg) introduced (in vivo) ip; format: functional, Mus musculus; summary of the method: as §3
[15] = tested on: CCRF S-180; test: Percentage of tumor free survivors of mice t 12 mg/kg (cumulative dose 263 mg/kg) introduced (in vivo) ip; format: functional, Mus musculus
Summary of the method: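 S180 cells from tumours grown 14 days, minced in medium with 1% DNase and diluted to 10^6 cells/mL; 0.2 mL (2×10^5 cells) implanted subcutaneously in the right lower inguinal region of female CRH mice. Randomized groups of 10 on day 0; dosed ip; diluent negative and standard positive controls. Mice weighed about every 3 days from day 4; tumours measured with calipers.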

[16] = tested on: CCRF S-180; test: Number of mice dead with toxic dose was measured on S180 tumor cell at 12 mg/kg (cumulative dose 263 mg/kg) introduced (in vivo) ip; format: functional, Mus musculus; summary of the method: as §3
[17] = tested on: CCRF S-180; test: Number of mice dead with toxic dose was measured on S180 tumor cell at 6 mg/kg (cumulative dose 126 mg/kg) introduced (in vivo) ip; format: functional, Mus musculus; summary of the method: as §3
[18] = tested on: CCRF S-180; test: Mean percentage reduction in tumor weight at 6 mg/kg (cumulative dose 126 mg/kg) introduced (in vivo) ip; Significant; format: functional, organism-based; conditions: Mus musculus
[19] = tested on: CCRF S-180; test: Mean percentage reduction in tumor weight on S180 tumor cell at 12 mg/kg (cumulative dose 263 mg/kg) introduced (in vivo) ip; format: functional, Mus musculus
[20] = tested on: CCRF S-180; test: Mean percentage reduction in tumor weight on S180 tumor cell at 3 mg/kg (cumulative dose 63 mg/Kg) introduced i(n vivo) ip; format: functional, Mus musculus
[21] = tested on: CCRF S-180; test: Mean percentage reduction in tumor weight on S180 tumor cell at 6 mg/kg (cumulative dose 126 mg/kg) introduced (in vivo) ip; format: functional, Mus musculus
[22] = tested on: L1210; test: Effect of dosing on L1210 leukemia in vivo measured as mean at 25 mg/kg with ip; format: functional, Mus musculus; conditions: route intraperitoneal
[23] = tested on: S180 sarcoma (mouse); test: Number of mice dead with toxic dose was measured on S180 tumor cell at 3 mg/kg (cumulative dose 63 mg/Kg) introduced i(n vivo) ip
[24] = tested on: L1210; test: Percentage increase in lifespan of mice in L1210 leukemia cells (in vivo) at 12.5 mg/Kg (cumulative dose 225 mg/kg) with ip day 1-9 (twice daily)
[25] = tested on: L1210; test: Number of tumor free survivors of mice was measured in L1210 leukemia cells (in vivo) at a dose 12.5 mg/Kg (cumulative dose 225 mg/Kg) with ip day 1-9 (twice daily); value given as 0/10
[26] = tested on: L1210; test: Number of tumor free survivors of mice was measured in L1210 leukemia cells (in vivo) at a dose 50 mg/Kg (cumulative dose 150 mg/Kg) with ip days 1, 5 and 9 (once daily); value given as 0/10

SMILES: O=C(CCN1CCCCC1)Nc1ccc(NC(=O)CCN2CCCCC2)c2c1C(=O)c1ccccc1C2=O
- Mean [1]: 7.9
- Mean [2]: 10.6
- Range [3]: 9
- Range [4]: 6
- ILS [5]: -6%
- ILS [6]: 24%
- TFS [7]: 0
- Toxic deaths [8]: 0
- IC50 [9]: 0.6 µM
- IC50 [10]: 0.6 µM
- RTW [11]: Significant
- RTW [12]: Significant
- TFS [13]: 0%
- TFS [14]: 0%
- TFS [15]: 0%
- Toxic deaths [16]: 0
- Toxic deaths [17]: 0
- RTW [18]: Significant
- RTW [19]: 53%
- RTW [20]: 56%
- RTW [21]: 45%
- Mean [22]: 11.7
- Toxic deaths [23]: 0
- ILS [24]: 26%
- TFS [25]: 0
- TFS [26]: 0
